# Assay results reported in ChEMBL document CHEMBL3867429, “Euphorbesulins A-P, Structurally Diverse Diterpenoids from Euphorbia esula” (J Nat Prod, 2016).
# System: Plasmodium falciparum
# Experiment: Antimalarial activity against chloroquine-resistant Plasmodium falciparum Dd2 after 72 hrs by SYBR green-based fluorescence assay
# Format: functional
# Conditions: Dd2, 72 h
# Method in brief: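 Growth-inhibition assay of the chloroquine-resistant P. falciparum Dd2 strain over 72 h, read by SYBR Green fluorescence and run under a slightly modified published protocol. Artemisinin served as positive control.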
row,SMILES,IC50 [µM]
1,C=C1C[C@]2(O)C(=O)C(C)(C)C[C@H]2[C@@](C)(O)C(=O)[C@@]2(O)C[C@H](C)[C@H](OC(=O)c3ccccc3)[C@@H]2[C@H]1OC(C)=O,> 5
2,C=C1C[C@]2(O)C(=O)C(C)(C)C[C@H]2[C@@](C)(O)C(=O)[C@@]2(O)C[C@H](C)[C@H](OC(=O)c3ccccc3)[C@@H]2[C@H]1OC(=O)[C@H](C)C(C)C,2.41
3,C=C1[C@H](OC(=O)c2ccccc2)[C@@H](O)[C@@H](OC(C)=O)C(C)(C)/C=C/[C@H](C)C(=O)[C@@]2(OC(C)=O)C[C@H](C)[C@H](OC(C)=O)[C@@H]2[C@H]1OC(C)=O,> 5
4,C=C1[C@H](OC(=O)c2ccccc2)[C@@H](OC(C)=O)[C@@H](OC(C)=O)C(C)(C)/C=C/[C@H](C)C(=O)[C@@]2(OC(C)=O)C[C@H](C)[C@H](OC(C)=O)[C@@H]2[C@H]1OC(=O)c1ccccc1,0.12
5,C=C1[C@H](OC(C)=O)[C@@H](OC(C)=O)[C@@H](OC(C)=O)C(C)(C)/C=C/[C@H](C)C(=O)[C@@]2(OC(C)=O)C[C@@](C)(OC(C)=O)[C@H](OC(=O)c3ccccc3)[C@@H]2[C@H]1OC(C)=O,> 5
6,C=C1[C@H](OC(C)=O)[C@@H](OC(C)=O)[C@@H](OC(C)=O)C(C)(C)/C=C/[C@H](C)C(=O)[C@]2(OC(C)=O)[C@H]([C@@H](OC(C)=O)[C@@H](C)[C@H]2O)[C@H]1OC(=O)c1ccccc1,> 5
7,C=C1[C@H](OC(=O)c2ccccc2)[C@@H](O)[C@@H](OC(C)=O)C(C)(C)/C=C/[C@H](C)C(=O)[C@@]2(OC(C)=O)C[C@@](C)(OC(C)=O)[C@H](OC(C)=O)[C@@H]2[C@H]1OC(C)=O,> 10
8,C=C1[C@H](OC(C)=O)[C@@H](OC(C)=O)[C@@H](OC(C)=O)C(C)(C)/C=C/[C@H](C)C(=O)[C@]2(OC(C)=O)[C@H]([C@@H](OC(=O)c3ccccc3)[C@@H](C)[C@H]2O)[C@H]1OC(C)=O,> 5
9,C=C1[C@H](OC(C)=O)[C@@H](OC(C)=O)[C@@H](OC(C)=O)C(C)(C)/C=C/[C@H](C)C(=O)[C@]2(O)[C@H]([C@@H](OC(C)=O)[C@@H](C)[C@H]2OC(C)=O)[C@H]1OC(=O)c1ccccc1,> 5
10,C=C1[C@H](OC(=O)c2ccccc2)[C@@H](OC(C)=O)[C@@H](OC(C)=O)C(C)(C)/C=C/[C@H](C)C(=O)[C@]2(OC(C)=O)[C@H]([C@@H](OC(C)=O)[C@](C)(O)[C@H]2O)[C@H]1OC(=O)c1ccccc1,> 5
11,C=C1C[C@]2(O)C(=O)C(C)(C)C[C@H]2[C@@](C)(O)C(=O)[C@@]2(O)C[C@H](C)[C@H](OC(=O)c3ccccc3)[C@@H]2[C@H]1OC(=O)c1ccccc1,> 5
12,C[C@@H]1CC[C@H]2[C@@H](C)C(=O)O[C@@H]3O[C@@]4(C)CC[C@@H]1[C@]32OO4 [ARTEMISININ],0.007
